# Only some compounds are listed: those with a hit (about 5.8% of all), similar ones and a draw of the others.
# NCF1 inh – p47phox/p22phox peptide binding inhibitors, primary screen, biochemical, uHTS, NADPH oxidase regulatory subunit | Neutrophil cytosol factor 1 (Homo sapiens), P14598 | fluorescence polarization, 2 h | inhibition, % at 24.7 µM | actives 0.53% (n = 220,000) | AID 1274, 2008;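 active = inhibition above about 30%, limit read from the data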;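 note: 0% = p47phox with labelled peptide and 100% = labelled peptide alone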
# Target sequence (P14598 whole entry, looked up): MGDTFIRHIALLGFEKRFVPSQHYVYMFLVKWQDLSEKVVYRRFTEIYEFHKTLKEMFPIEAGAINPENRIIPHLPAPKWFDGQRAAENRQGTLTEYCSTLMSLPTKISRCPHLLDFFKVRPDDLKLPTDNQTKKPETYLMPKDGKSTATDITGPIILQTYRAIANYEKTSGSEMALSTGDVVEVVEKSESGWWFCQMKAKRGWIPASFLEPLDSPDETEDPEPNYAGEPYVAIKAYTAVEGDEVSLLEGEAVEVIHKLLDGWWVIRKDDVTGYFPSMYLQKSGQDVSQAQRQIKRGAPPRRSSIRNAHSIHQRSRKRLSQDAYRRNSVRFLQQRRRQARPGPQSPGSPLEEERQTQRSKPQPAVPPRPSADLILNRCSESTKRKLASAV
# ROMK primary – ROMK potassium channel modulators, primary screen, cell-based, thallium flux, MLSMR library. ATP-sensitive inward rectifier potassium channel 1 (Homo sapiens), P48048. Tet-inducible ROMK, thallium flux fluorescence; actives lie on both sides. B-score at 10 µM. actives 2% (n = 130,000). AID 1918, 2009;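 active = signal ratio slope over the read window, or its plate-corrected B-score, at least 3 SD from the plate mean, either direction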;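 note: B-score of the F/F0 ratio slope over 7 to 12 s after thallium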
# WT yeast gro inh – growth inhibition of WT strain, primary screen, mitochondrial fusion inhibitor project, WT and mutant strains, chemical genetic. inhibition, % at 10 µM. mitochondrial fusion phenotypic screen. actives 2.1% (n = 190,000); in the data active = inhibition above about 58%; tested in S. cerevisiae
# Cl transport mod – KCC2 cotransporter modulators, thallium flux, primary screen, cell-based, HEK293 KCC2, FluoZin-2 fluorescence, MLSMR; Solute carrier family 12 member 5 (Homo sapiens), Q9H2X9; KCC2 cells, thallium flux FluoZin-2 fluorescence; B-score of Tl+ flux slope (higher = more flux/activation; lower = inhibition) at 10 µM; actives 2.2% (n = 190,000);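 active = thallium flux slope and its plate-corrected score both differing from the plate sample mean at a set confidence after two filtering rounds, in either direction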;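 note: slope of fluorescence scaled to starting intensity during 10 to 20 s after thallium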
# RBBP9 inhibitor – human RBBP9 inhibitors, primary screen, biochemical, fluorescence polarization, FP-Rh probe, HTS. recombinant RBBP9. inhibition, % at 7.94 µM. actives 0.2% (n = 220,000). Serine hydrolase RBBP9 (Homo sapiens), O75884. AID 1515, 2009;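 active = inhibition above the campaign mean of all tested compounds plus 3 SD, cut at about 14% in these data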;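 note: plate controls were DMSO wells with RBBP9 for no effect and wells lacking RBBP9 protein for full effect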
# Target sequence (O75884 whole entry, looked up): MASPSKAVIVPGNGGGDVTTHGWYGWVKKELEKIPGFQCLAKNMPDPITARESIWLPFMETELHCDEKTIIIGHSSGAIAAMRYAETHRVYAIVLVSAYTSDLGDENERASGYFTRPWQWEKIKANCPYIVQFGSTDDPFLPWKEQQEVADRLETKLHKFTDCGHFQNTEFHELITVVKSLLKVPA
#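 Measured by – fluorescence polarization · Test system – RBBP9 protein · Input – 2.5 µM RBBP9 dispensing solution, before mixing · Measure – percent inhibition from mP, scaled between DMSO and no-protein wells · Benchmarks – DMSO-treated enzyme wells and wells lacking RBBP9 · Times – preincubation 30 min plus labeling 45 min at 25 °C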
# 14-3-3 Bad inh – inhibitors of 14-3-3 zeta/Bad binding, primary screen, biochemical, TR-FRET, bovine 14-3-3 zeta | 14-3-3 protein zeta/delta (Bos taurus), P63103 | TR-FRET 14-3-3zeta/Dy647-pBad peptide displacement, 1 h | actives 0.71% (n = 220,000) | inhibition, % at 21.7 µM;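 active = inhibition above about 70%, limit read from the data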;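 note: 0% = full 14-3-3 plus peptide FRET controls and 100% = background without 14-3-3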
# KCC2 sec1 – KCC2 modulators in sodium-free buffer, confirmation, cell-based, HEK293 KCC2, thallium flux, secondary assay; normalised thallium flux (F/F0 slope) at 10 µM; shares compounds with Cl transport mod; actives 15% (n = 3,700); AID 1713, 2009; FluoZin2 fluorescence; hits give high values;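 active = thallium flux slope above the same plate's solvent-only control mean plus 3 SD; inconclusive = the two replicate wells disagree; inactive = no significant difference from solvent-only control wells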
# KCC2 bumet counter – thallium flux persisting under bumetanide in KCC2 cells, confirmation, counter-screen for KCC2 modulator project, cell-based, HEK293 KCC2, FluoZin2, secondary assay 3 | shares compounds with Cl transport mod | actives 49% (n = 3,700) | HEK293-KCC2 + bumetanide/ouabain; hits give high values | normalized thallium flux at 10 µM | AID 1714, 2009;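 active = thallium entry rate above the same plate's blocked-transporter control wells by more than 3 SD; inconclusive = the two repeat wells disagree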;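 note: raw slope of fluorescence over initial fluorescence between 10 and 20 s after thallium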
# KCC2 sec2 – KCC2 modulators without ouabain present, confirmation, cell-based, HEK293 KCC2, thallium flux, FluoZin2, secondary assay 2; thallium flux FluoZin2 fluorescence; actives lie on both sides; F/F0 rise rate, 10–20 s post-thallium; actives 23% (n = 3,700); AID 1715, 2009; shares compounds with Cl transport mod; normalized thallium flux at 10 µM;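 active = thallium flux slope more than 3 SD above or below the plate's solvent-only control mean, mostly below; inconclusive = the two repeat wells disagreed; inactive = no significant shift from solvent-only controls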;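 note: raw slope with 0.1% DMSO as baseline and bumetanide as block control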
# HEK counter1 – thallium flux modulation in parental HEK cells, confirmation, counter-screen for KCC2 modulator project, cell-based, counterscreen 1; shares compounds with Cl transport mod; HEK293 parental cells, thallium flux FluoZin2, ouabain; baseline-ratio fluorescence slope, 10–20 s after thallium; thallium flux rate (normalised fluorescence) at 10 µM; actives 46% (n = 3,700); AID 1716, 2009;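 active = thallium flux rate significantly above the same plate's solvent-only control wells, beyond their mean plus 3 SD; inconclusive = the two replicate wells gave conflicting results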
# KCC2 ouabain – KCC2 inhibitors and activators, ouabain retest, confirmation, HEK-KCC2 cells; HEK293-KCC2, thallium flux FluoZin2 fluorescence; bidirectional: low = inhibitor, high = activator; actives 48% (n = 3,700); shares compounds with Cl transport mod; raw Tl+ flux slope (below DMSO = inhibition, above = activation) at 10 µM; AID 1717, 2009;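 active = thallium flux slope beyond 3 SD from same-plate DMSO control mean in most replicates, usually higher, sometimes lower; inconclusive = repeat tests gave conflicting results; inactive = no significant difference from controls in most replicates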;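 note: slope of initial-normalized fluorescence between seconds 10 and 20 after thallium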
# HEK293 Tl flux2 – native HEK Tl+ uptake effects, second counter-screen – HEK cells, counterscreen 2, counter-screen for KCC2 modulator project, confirmation; actives 33% (n = 3,700); HEK293 parental, thallium flux FluoZin-2 fluorescence slope; shares compounds with Cl transport mod; AID 1718, 2009; thallium flux slope at 10 µM;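 active = thallium flux slope above the same plate's solvent-control mean plus 3 SD in both duplicate wells; inconclusive = duplicate wells that disagreed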;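 note: run without ouabain in cells lacking the KCC2 cotransporter; slope of fluorescence scaled to its starting value between 10 and 20 s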
# * = called active by the depositor; ? = inconclusive; . = not tested or not shown.
SMILES,NCF1 inh,ROMK primary,WT yeast gro inh,Cl transport mod,RBBP9 inhibitor,14-3-3 Bad inh,KCC2 sec1,KCC2 bumet counter,KCC2 sec2,HEK counter1,KCC2 ouabain,HEK293 Tl flux2
Cc1ccc(/C=C/C(=O)C2C(=O)c3ccccc3C2=O)cc1,-50.5,.,8.6,.,-4.2,17.6,0.00593,0.0673*,0.0628*,0.0917*,0.0719*,0.0544*
Cn1ncc(Cl)c1C(=O)N1CCN(c2ncccn2)CC1,2.5,0.664,-2.4,-0.736,9.2,26.0,.,.,.,.,.,.
CCOC(=O)c1c(C(C)(C)C)oc2ccc(O)cc12,-10.3,.,-20.1,-6.17*,-5.4,-3.3,0.00796,0.00633,0.0352,0.00786,?,0.0105
O=C(/C=C/Nc1nccs1)C(F)(F)Cl,-25.0,0.174,15.9,8.86*,-0.7,-10.7,?,0.0171*,0.0377*,0.0156*,?,0.0152*
Cc1nc(-c2ccccc2)sc1C1(C)CC(c2ccc(C#N)cc2)=NO1 (stereo not drawn),-11.3,.,.,0.435,.,0.2,.,.,.,.,.,.
CC1CCC2(CC1)C(Nc1cccc(Cl)c1)=NC(=S)N2CC#N (stereo not drawn),-10.6,-0.355,30.8,18.6*,-1.0,4.0,0.00974*,0.0503*,0.0553*,0.0518*,0.0453*,0.0405*
CCN(C(=O)CN1CCOCC1)c1c(N)n(Cc2ccccc2)c(=O)[nH]c1=O,-3.1,-0.514,-15.2,0.628,-1.3,-13.6,.,.,.,.,.,.
Cn1cc(S(=O)(=O)N2CCc3ccccc3C2)c(=O)n(C)c1=O,-1.9,.,-19.5,-3.45*,-2.0,-2.6,0.0103,?,0.0325,0.00779,0.0217,0.0105
O=C(OCC#Cc1c(COC(=O)c2ccccc2)nnn1Cc1ccccc1)c1ccccc1,-9.1,.,.,1.78*,.,-1.6,0.007,0.00403,0.0275,0.00728,0.0181,0.01
CC(=O)C(Sc1ncnc2sc3c(c12)CCCC3)C(C)=O,-8.8,-1.27,75.9*,6.42*,-14.4,-5.9,0.0149*,0.0999*,0.0294,0.0182*,?,0.0131*
O=C(NC(=S)NCc1ccncc1)c1ccccc1,-1.3,-0.427,-10.7,0.0893,0.8,-0.2,.,.,.,.,.,.
S=c1[nH]nc(-c2ccc3ccccc3n2)n1-c1ccccc1Cl,-23.1,.,-3.6,5.98*,0.1,-3.4,0.011,0.0265*,0.0328,0.0125*,0.0252,0.0105
Cc1cc(C)cc(NC(=O)c2oc3ccccc3c2COc2ccccc2)c1,-2.2,0.0362,7.0,-4.75*,-8.4,-3.6,0.00845,0.00608,0.0312,0.00788,0.0184,0.0109
COc1ccc(NS(=O)(=O)c2ccc(-n3nnc4ccccc43)c([N+](=O)[O-])c2)cc1,2.8,.,-12.5,0.971,-7.3,-0.6,.,.,.,.,.,.
O=C(CNC(=O)c1cccc(Cl)c1)N/N=C/C=C/c1ccccc1,-4.7,0.00328,-3.5,-2.25,-0.6,-6.1,.,.,.,.,.,.
CCC(=O)Nc1ccc2ccccc2c1,-11.3,-0.0473,-20.9,0.655,-6.9,-2.5,.,.,.,.,.,.
Cc1cc2nc(C)c3c(n2n1)CCC3,0.8,-0.0189,-18.8,0.225,0.0,1.7,.,.,.,.,.,.
Cc1cc(-c2nc3cccnc3s2)ccc1NS(=O)(=O)c1ccc2c(c1)OCCO2,-25.9,.,28.3,-3.86*,-16.1,1.4,0.00903,0.00562,0.0343,0.00775,0.0202,0.0113
CC(C)n1nc(C(=O)Nc2nc3ccccc3[nH]2)c2ccccc2c1=O,-10.6,0.496,21.2,-3.97*,-8.4,-20.7,0.0146,0.00369,0.0246*,?,0.0135,0.00882
O=C(CSc1nnc(-c2ccccc2)n1-c1ccccc1)c1cccs1,35.4*,0.419,5.2,-0.441,-6.9,0.9,.,.,.,.,.,.
c1ccc(-c2nnc(-c3ccccn3)nn2)nc1,.,.,13.6,.,.,.,.,.,.,.,.,.
O=[N+]([O-])c1cc(S(=O)(=O)Nc2cccc(C(F)(F)F)c2)ccc1-n1nnc2ccccc21,2.0,-2.61,25.5,-3.22*,0.7,1.5,0.00701,0.00556,0.0305,0.00733,0.0149*,?
CC(C)(C)C(=O)/C=c1\[nH]c(=O)/c(=C\c2ccc(F)cc2)s1,-12.6,-0.199,-2.6,.,-8.9,-1.9,.,.,.,.,.,.
Cc1cc(Cl)ccc1OCC(=O)NNC(=O)c1cnccn1,-7.0,0.089,-3.1,9.45*,-3.8,-14.8,0.00605,0.0154*,0.0314,0.0153*,?,0.0135*
Cc1cc2ncn(/N=C/c3ccc([N+](=O)[O-])o3)c2cc1C,-16.1,.,-4.8,0.223,-5.0,-4.0,.,.,.,.,.,.
Cc1nnc(SCC(=O)NCCc2ccccc2)s1,-1.2,0.613,33.4,-0.312,-5.0,-8.6,.,.,.,.,.,.

# Screens as filed in PubChem.
